Experimental data taken from ChEMBL document CHEMBL1136005 (J Med Chem, 2002).
pIC50: −log10 of the molar value.

Key:
[1] = biological target: Platelet-derived growth factor receptor (Homo sapiens, UniProt P09619+P16234); assay: Concentration required for 50% inhibition against autophosphorylation of Platelet-derived growth factor receptor beta in intact cells using a two site ELISA; format: cell-based
[2] = Plasma concentration was determined after 8 hr at a dose 30 mg/kg administered orally to rat-2; format: ADME, organism-based; set-up: dose 30 mg/kg, route oral; conditions: po
How it was run: (§1)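 Sprague-Dawley rats, n=2 per compound, dosed orally at 30 mg/kg. Plasma drug concentration measured 1 and 8 h after dosing.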

[3] = Plasma concentration was determined after 8 hr at a dose 30 mg/kg administered orally to rat-1; format: ADME, organism-based; set-up: dose 30 mg/kg, route oral; conditions: po; how it was run: as §1
[4] = Plasma concentration was determined after 1 hr at a dose 30 mg/kg administered orally to rat-1; format: ADME, organism-based; set-up: dose 30 mg/kg, route oral; conditions: po; how it was run: as §1
[5] = Plasma concentration was determined after 1 hr at a dose 30 mg/kg administered orally to rat-2; format: ADME, organism-based; set-up: dose 30 mg/kg, route oral; conditions: po; how it was run: as §1

pIC50 [1]	SMILES	further results
< 4.52	COc1cc2ncnc(N3CCN(C(=S)Nc4ccccn4)CC3)c2cc1OC	
5.51	COc1ccc(CNC(=O)N2CCN(c3ncnc4cc(OC)c(OC)cc34)CC2)cc1	concentration at 8 h [2]: 1900 ng/mL; concentration at 8 h [3]: 1400 ng/mL; concentration at 1 h [4]: 7300 ng/mL; concentration at 1 h [5]: 11600 ng/mL
4.85	COc1cc2ncnc(N3CCN(C(=O)Nc4ccncc4)CC3)c2cc1OC	
< 4.52	COc1cc2ncnc(N3CCN(C(=O)N(C)c4ccc(Br)cc4)CC3)c2cc1OC	
< 4.52	COc1cc2ncnc(N3CCN(/C(=C/[N+](=O)[O-])NCc4ccc5c(c4)OCO5)CC3)c2cc1OC	
6.72	COc1cc2ncnc(N3CCN(C(=NC#N)NCc4ccc5c(c4)OCO5)CC3)c2cc1OC	
4.70	COc1cc2ncnc(N3CCN(C(=S)NCCc4cccnc4)CC3)c2cc1OC	
6.28	COc1cc2ncnc(N3CCN(C(=O)Nc4ccc(Br)cc4)CC3)c2cc1OC	
< 4.52	COc1cc2ncnc(N3CCN(/C(S)=N\CC4CCCO4)CC3)c2cc1OC (stereo not drawn)	
6.39	COc1cc2ncnc(N3CCN(C(=S)Nc4cccnc4)CC3)c2cc1OC	
6.80	COc1cc2ncnc(N3CCN(C(=S)NCc4ccc(C(C)(C)C)cc4)CC3)c2cc1OC	
6.02	COc1cc2ncnc(N3CCN(/C(S)=N\Cc4ccc(Oc5ccccc5)cc4)CC3)c2cc1OC	
6.47	COc1cc2ncnc(N3CCN(C(=NC#N)NCc4ccc(C)cc4)CC3)c2cc1OC	
5.90	COc1cc2ncnc(N3CCN(C(=O)NCc4ccc(Cl)cc4)CC3)c2cc1OC	
< 4.52	COc1cc2ncnc(N3CCN(C(=NC#N)NCc4ccccc4Cl)CC3)c2cc1OC	
6.10	COc1cc2ncnc(N3CCN(C(=S)Nc4ccc(Cl)cc4)CC3)c2cc1OC	
5.96	COc1cc2ncnc(N3CCN(C(=S)NCCc4ccc(Cl)cc4)CC3)c2cc1OC	
7.52	COc1cc2ncnc(N3CCN(C(=O)Nc4ccc(C(C)(C)C)cc4)CC3)c2cc1OC	
< 4.52	COc1cc2ncnc(N3CCN(C(=S)NC(=O)c4ccc(Cl)cc4)CC3)c2cc1OC	
7.52	COc1cc2ncnc(N3CCN(C(=S)NCc4ccc(C)cc4)CC3)c2cc1OC	
< 4.52	COc1cc2ncnc(N3CC(C)N(C(=O)Nc4ccc(Oc5ccccc5)cc4)CC3C)c2cc1OC (stereo not drawn)	
6.13	COc1cc2ncnc(N3CCN(C(=O)NCc4ccc(Br)cc4)CC3)c2cc1OC	
< 4.52	COc1cc2ncnc(N3CCN(C(=O)NCc4ccsc4)CC3)c2cc1OC	
< 5.00	COc1cc2ncnc(N3CCN(C(=S)NCC4CCCCC4)CC3)c2cc1OC	
5.28	COc1cc2ncnc(N3CCN(C(NCc4ccc(Cl)cc4)=C(C#N)C#N)CC3)c2cc1OC	
6.85	COc1cc2ncnc(N3CCN(C(=O)NCC(=O)c4ccc(Br)cc4)CC3)c2cc1OC	
6.19	COc1cc2ncnc(N3CC(C)N(/C(S)=N\Cc4ccccc4)C(C)C3)c2cc1OC (stereo not drawn)	
5.73	COc1cc2ncnc(N3CCN(C(=O)NCc4ccc5c(c4)OCO5)CC3)c2cc1OC	
< 4.52	COc1cc2ncnc(N3CCN(C(=O)NS(=O)(=O)c4ccc(Cl)cc4)CC3)c2cc1OC	
